Test results taken from ChEMBL document CHEMBL4118021, “Studies of TAK1-centered polypharmacology with novel covalent TAK1 inhibitors” (Bioorg Med Chem, 2017).
Values belong to the compound of their own block, whether it stands above or below them. The source made the active and inactive calls. The rule behind the calls is not given here.

Assays:
[1] = target: Phosphatidylinositol 4-phosphate 3-kinase C2 domain-containing subunit beta (Homo sapiens) (UniProt O00750); test: Inhibition of PIK3C2B in human SKCO1 cells at 1 uM after 4 hrs using biotin labeled VIFKCGDDLRQDMLTLQMIR probe by mass-spectrometric analysis relative to control; format: cell-based
[2] = target: T1, Dual specificity mitogen-activated protein kinase kinase 5 (Homo sapiens) (UniProt Q13163); test: Inhibition of human MEK5 (98 to 448 residues) expressed in mammalian expression system assessed as enzyme activity at 1 uM by KINOMEScan assay relative to control; set-up: scale not given: the % may be the effect or the level left
T1 sequence (whole entry): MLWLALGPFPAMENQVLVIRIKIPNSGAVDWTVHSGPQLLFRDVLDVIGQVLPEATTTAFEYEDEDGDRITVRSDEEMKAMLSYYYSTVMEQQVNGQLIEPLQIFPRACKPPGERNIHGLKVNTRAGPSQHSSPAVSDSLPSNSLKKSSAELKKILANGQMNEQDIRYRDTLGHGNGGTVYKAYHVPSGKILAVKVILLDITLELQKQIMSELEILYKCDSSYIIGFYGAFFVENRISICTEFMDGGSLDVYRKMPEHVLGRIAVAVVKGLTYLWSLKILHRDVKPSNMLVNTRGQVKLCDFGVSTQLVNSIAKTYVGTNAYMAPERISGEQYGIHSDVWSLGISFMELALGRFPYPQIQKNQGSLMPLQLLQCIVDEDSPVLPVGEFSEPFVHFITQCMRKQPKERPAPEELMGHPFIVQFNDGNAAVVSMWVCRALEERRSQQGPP
Summary of the method: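 In vitro ATP-site competition binding assay across a panel of 456 kinases, with compound tested at 1 and 10 μM.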

[3] = target: Cyclin-dependent kinase-like 2 (Homo sapiens) (UniProt Q92772); test: Inhibition of human CDKL2 (1 to 327 residues) expressed in bacterial expression system assessed as enzyme activity at 1 uM by KINOMEScan assay relative to control; set-up: scale not given: the % may be the effect or the level left
Summary of the method: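 In vitro ATP-site competition binding assay (KinomeScan) across a panel of 456 kinases. Compound was tested at 1 and 10 μM. The read-out is the binding inhibition score relative to control.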

[4] = target: T2, 80S Ribosome (Homo sapiens) (UniProt P08865+P42677+P62753+P15880+P23396+P61247+P62701+P22090+P46782+P62081+P62241+P46781+P46783+P62280+P25398+P62277+P62263+P62841+P62244+P62249+P08708+P62269+P39019+P60866+P63220+P62266+P62847+P62851+P62854+P62979+P62857+P62273+P62861+P39023+P36578+P46777+Q02878+P18124+P62424+P62917+P32969+P27635+P62906+P62913+P30050+P26373+P40429+P50914+P61313+P18621+Q07020+Q02543+P84098+P46778+P35268+P62829+P62750+P83731+P61254+P61353+P46776+P46779+P47914+P62888+P62899+P62910+P49207+P42766+P18077+Q9Y3U8+P83881+P61927+P61513+P63173+P62891+P62945+P05388+P05386); test: Binding affinity to RPL23A in human NCI-H23 cells at 1 uM by mass spectrometry based pull down assay; format: cell-based
[5] = target: 14-3-3 protein epsilon (Homo sapiens) (UniProt P62258); test: Binding affinity to YWHAE in human NCI-H23 cells at 1 uM by mass spectrometry based pull down assay; format: cell-based
[6] = target: Pigment epithelium-derived factor (Homo sapiens) (UniProt P36955); test: Binding affinity to SERPINF1 in human NCI-H23 cells at 1 uM by mass spectrometry based pull down assay; format: cell-based
[7] = target: Deoxyribose-phosphate aldolase (Homo sapiens) (UniProt Q9Y315); test: Binding affinity to DERA in human NCI-H23 cells at 1 uM by mass spectrometry based pull down assay; format: cell-based
[8] = target: Ubiquitin-like modifier-activating enzyme 1 (Homo sapiens) (UniProt P22314); test: Binding affinity to UBA1 in human NCI-H23 cells at 1 uM by mass spectrometry based pull down assay; format: cell-based
[9] = target: Eukaryotic translation initiation factor 2A (Homo sapiens) (UniProt Q9BY44); test: Binding affinity to EIF2A in human NCI-H23 cells at 1 uM by mass spectrometry based pull down assay; format: cell-based
[10] = target: ATP-dependent 6-phosphofructokinase, muscle type (Homo sapiens) (UniProt P08237); test: Binding affinity to PFKM in human NCI-H23 cells at 1 uM by mass spectrometry based pull down assay; format: cell-based
[11] = target: Apoptosis-inducing factor 1, mitochondrial (Homo sapiens) (UniProt O95831); test: Binding affinity to AIFM1 in human NCI-H23 cells at 1 uM by mass spectrometry based pull down assay; format: cell-based
Summary of the method: (§1)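 NCI-H23 or NCI-H358 cells were grown and lysed. Lysates were incubated overnight at 4 °C with 1 μM biotinylated covalent probe or DMSO, then pulled down on streptavidin beads. Proteins were run on polyacrylamide gels and stained with Coomassie. Bands were excised, digested and identified by mass spectrometry.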

[12] = target: UV radiation resistance-associated gene protein (Homo sapiens) (UniProt Q9P2Y5); test: Binding affinity to UVRAG in human NCI-H23 cells at 1 uM by mass spectrometry based pull down assay; format: cell-based
[13] = target: ATP-dependent 6-phosphofructokinase, liver type (Homo sapiens) (UniProt P17858); test: Binding affinity to PFKL in human NCI-H23 cells at 1 uM by mass spectrometry based pull down assay; format: cell-based
[14] = target: Actin-related protein 2 (Homo sapiens) (UniProt P61160); test: Binding affinity to ACTR2 in human NCI-H358 cells at 1 uM by mass spectrometry based pull down assay; format: cell-based; summary of the method: as §1
[15] = target: 14-3-3 protein epsilon (Homo sapiens) (UniProt P62258); test: Binding affinity to YWHAE in human NCI-H358 cells at 1 uM by mass spectrometry based pull down assay; format: cell-based
[16] = target: Pyrroline-5-carboxylate reductase 2 (Homo sapiens) (UniProt Q96C36); test: Binding affinity to PYCR2 in human NCI-H358 cells at 1 uM by mass spectrometry based pull down assay; format: cell-based
[17] = target: Thioredoxin reductase 1, cytoplasmic (Homo sapiens) (UniProt Q16881); test: Binding affinity to TXNRD1 in human NCI-H358 cells at 1 uM by mass spectrometry based pull down assay; format: cell-based
Beclin-1 (Homo sapiens) = Beclin-1 (Homo sapiens) (UniProt Q14457); test: Binding affinity to BECN1 in human NCI-H358 cells at 1 uM by mass spectrometry based pull down assay; format: cell-based
[18] = target: BLOC-2 complex member HPS6 (Homo sapiens) (UniProt Q86YV9); test: Binding affinity to HPS6 in human NCI-H358 cells at 1 uM by mass spectrometry based pull down assay; format: cell-based
[19] = target: T2, 80S Ribosome (Homo sapiens); test: Binding affinity to RPL9 in human NCI-H358 cells at 1 uM by mass spectrometry based pull down assay; format: cell-based
[20] = target: Protein disulfide-isomerase A3 (Homo sapiens) (UniProt P30101); test: Binding affinity to PDIA3 in human NCI-H358 cells at 1 uM by mass spectrometry based pull down assay; format: cell-based

14-3-3 protein epsilon (Homo sapiens), sequence (P62258 whole entry): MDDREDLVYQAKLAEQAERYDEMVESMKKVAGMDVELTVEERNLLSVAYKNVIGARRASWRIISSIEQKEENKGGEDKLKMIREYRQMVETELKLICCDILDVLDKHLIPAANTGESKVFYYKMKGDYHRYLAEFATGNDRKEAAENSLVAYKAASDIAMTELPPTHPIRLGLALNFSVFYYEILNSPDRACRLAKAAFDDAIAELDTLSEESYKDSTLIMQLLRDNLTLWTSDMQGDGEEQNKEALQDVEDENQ
Cyclin-dependent kinase-like 2 (Homo sapiens), sequence (Q92772 whole entry, the tested form may be a part): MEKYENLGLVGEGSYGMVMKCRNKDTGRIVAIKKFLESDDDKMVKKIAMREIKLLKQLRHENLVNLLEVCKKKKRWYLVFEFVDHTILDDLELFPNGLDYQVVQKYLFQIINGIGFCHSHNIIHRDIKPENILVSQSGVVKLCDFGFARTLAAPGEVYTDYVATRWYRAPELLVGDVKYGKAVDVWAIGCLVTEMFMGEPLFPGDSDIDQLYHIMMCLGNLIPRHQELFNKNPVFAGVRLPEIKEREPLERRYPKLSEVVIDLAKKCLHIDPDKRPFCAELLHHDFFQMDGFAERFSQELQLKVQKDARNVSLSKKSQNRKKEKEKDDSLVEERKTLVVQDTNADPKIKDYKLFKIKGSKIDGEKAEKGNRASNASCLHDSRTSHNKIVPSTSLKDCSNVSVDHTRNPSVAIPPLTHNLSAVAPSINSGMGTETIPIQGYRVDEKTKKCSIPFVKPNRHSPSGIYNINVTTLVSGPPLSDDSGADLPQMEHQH
ATP-dependent 6-phosphofructokinase, muscle type (Homo sapiens), sequence (P08237 whole entry): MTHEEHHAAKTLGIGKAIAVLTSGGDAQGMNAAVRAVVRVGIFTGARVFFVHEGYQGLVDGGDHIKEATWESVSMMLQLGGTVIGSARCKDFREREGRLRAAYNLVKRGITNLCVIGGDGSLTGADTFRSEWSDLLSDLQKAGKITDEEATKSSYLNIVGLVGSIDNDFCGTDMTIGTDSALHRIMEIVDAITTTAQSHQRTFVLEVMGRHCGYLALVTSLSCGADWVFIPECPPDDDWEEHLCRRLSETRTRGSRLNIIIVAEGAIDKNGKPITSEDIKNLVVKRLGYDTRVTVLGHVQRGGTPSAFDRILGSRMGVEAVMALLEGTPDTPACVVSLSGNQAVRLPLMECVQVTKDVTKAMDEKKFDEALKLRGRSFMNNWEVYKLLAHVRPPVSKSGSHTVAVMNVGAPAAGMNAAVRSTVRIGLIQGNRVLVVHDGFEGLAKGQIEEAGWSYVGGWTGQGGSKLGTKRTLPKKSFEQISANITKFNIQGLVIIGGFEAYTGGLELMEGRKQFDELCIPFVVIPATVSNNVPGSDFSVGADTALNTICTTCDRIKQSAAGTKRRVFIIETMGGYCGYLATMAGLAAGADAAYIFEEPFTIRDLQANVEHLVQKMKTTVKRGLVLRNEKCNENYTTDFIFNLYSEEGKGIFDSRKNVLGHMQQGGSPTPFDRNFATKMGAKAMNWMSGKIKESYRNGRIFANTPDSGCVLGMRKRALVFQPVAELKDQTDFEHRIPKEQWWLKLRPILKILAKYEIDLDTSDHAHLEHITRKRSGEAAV
ATP-dependent 6-phosphofructokinase, liver type (Homo sapiens), sequence (P17858 whole entry): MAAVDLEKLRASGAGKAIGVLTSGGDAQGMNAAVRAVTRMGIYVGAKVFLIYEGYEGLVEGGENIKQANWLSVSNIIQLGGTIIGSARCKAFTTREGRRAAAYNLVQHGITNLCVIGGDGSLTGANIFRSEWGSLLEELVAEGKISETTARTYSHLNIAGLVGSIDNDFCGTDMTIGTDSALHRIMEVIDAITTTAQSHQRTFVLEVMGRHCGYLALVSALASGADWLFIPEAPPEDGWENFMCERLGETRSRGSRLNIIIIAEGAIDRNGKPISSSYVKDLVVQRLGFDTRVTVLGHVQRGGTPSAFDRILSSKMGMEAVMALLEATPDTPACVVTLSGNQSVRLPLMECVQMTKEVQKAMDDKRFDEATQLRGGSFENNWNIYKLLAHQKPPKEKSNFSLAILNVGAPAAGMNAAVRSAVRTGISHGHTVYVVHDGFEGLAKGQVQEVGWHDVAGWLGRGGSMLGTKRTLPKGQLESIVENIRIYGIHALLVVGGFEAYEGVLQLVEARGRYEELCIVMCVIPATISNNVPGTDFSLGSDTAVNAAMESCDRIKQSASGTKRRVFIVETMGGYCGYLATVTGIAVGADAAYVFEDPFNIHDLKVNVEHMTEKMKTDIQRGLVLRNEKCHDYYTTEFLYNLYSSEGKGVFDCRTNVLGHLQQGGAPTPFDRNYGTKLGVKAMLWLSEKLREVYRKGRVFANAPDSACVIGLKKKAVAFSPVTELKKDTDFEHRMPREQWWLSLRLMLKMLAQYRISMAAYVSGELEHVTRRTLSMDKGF
Eukaryotic translation initiation factor 2A (Homo sapiens), sequence (Q9BY44 whole entry): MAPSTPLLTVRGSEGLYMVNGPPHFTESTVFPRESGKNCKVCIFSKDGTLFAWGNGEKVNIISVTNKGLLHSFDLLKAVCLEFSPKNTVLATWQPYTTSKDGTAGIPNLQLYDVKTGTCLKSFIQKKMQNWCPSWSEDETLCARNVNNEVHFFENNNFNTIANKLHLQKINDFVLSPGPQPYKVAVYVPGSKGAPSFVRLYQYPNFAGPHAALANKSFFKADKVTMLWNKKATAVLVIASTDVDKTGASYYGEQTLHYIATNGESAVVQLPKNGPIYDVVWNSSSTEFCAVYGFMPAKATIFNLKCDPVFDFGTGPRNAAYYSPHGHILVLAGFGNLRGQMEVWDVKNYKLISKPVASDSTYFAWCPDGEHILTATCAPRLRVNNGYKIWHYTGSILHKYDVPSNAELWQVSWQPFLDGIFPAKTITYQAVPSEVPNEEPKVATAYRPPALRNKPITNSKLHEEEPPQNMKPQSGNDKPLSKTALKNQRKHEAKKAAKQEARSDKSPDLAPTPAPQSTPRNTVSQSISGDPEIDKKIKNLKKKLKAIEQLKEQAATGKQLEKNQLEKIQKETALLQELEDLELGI
Phosphatidylinositol 4-phosphate 3-kinase C2 domain-containing subunit beta (Homo sapiens), sequence (O00750 whole entry, the tested form may be a part): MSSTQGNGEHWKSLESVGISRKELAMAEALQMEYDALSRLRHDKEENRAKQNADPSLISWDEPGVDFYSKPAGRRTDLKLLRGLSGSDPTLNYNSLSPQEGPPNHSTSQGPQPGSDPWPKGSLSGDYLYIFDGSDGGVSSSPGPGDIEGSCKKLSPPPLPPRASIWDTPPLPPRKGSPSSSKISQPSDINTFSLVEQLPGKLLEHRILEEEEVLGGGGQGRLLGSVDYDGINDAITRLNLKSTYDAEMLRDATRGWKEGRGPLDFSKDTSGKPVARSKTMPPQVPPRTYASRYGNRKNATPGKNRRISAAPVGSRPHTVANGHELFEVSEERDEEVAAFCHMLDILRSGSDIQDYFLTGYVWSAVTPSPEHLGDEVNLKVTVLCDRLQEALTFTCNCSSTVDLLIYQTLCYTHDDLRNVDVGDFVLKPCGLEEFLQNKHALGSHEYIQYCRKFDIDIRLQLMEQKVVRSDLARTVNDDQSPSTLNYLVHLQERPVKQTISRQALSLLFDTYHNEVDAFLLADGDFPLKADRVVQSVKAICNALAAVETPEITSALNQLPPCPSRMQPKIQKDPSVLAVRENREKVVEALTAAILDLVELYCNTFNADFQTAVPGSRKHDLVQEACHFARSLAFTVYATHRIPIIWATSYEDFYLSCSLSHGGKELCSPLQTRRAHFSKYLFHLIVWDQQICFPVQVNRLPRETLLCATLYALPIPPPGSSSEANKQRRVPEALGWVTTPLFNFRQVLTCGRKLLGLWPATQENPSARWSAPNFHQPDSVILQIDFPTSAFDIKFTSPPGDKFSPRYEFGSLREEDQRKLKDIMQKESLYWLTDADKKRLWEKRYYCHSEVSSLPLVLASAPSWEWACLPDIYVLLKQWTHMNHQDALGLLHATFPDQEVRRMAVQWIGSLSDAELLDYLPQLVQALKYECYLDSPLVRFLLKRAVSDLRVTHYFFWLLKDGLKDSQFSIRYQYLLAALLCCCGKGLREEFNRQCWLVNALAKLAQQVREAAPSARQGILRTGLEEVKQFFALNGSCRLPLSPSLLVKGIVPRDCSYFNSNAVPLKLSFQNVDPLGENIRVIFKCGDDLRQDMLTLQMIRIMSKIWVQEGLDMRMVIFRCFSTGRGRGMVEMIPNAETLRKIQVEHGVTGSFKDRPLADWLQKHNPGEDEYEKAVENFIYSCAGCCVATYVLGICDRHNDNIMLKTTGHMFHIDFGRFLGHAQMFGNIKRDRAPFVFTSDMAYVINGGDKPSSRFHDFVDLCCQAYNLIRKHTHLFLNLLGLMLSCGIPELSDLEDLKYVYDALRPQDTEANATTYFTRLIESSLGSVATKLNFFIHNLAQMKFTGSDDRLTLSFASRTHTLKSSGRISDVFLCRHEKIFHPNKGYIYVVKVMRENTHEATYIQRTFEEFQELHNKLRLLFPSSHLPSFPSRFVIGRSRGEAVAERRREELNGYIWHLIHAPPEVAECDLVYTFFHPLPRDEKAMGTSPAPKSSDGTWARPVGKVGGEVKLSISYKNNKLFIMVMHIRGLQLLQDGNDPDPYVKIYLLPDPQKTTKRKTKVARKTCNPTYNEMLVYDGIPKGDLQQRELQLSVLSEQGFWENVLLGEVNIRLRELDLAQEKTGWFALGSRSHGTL
Deoxyribose-phosphate aldolase (Homo sapiens), sequence (Q9Y315 whole entry): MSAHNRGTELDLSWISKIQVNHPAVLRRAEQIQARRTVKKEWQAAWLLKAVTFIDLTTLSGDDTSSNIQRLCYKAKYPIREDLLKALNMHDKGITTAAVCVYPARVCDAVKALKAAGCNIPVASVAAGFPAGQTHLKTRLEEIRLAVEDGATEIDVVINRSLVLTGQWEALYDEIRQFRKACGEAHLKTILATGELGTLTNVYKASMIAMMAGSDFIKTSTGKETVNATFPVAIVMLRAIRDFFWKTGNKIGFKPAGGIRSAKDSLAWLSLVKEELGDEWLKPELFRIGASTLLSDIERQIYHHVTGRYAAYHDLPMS

Structure (SMILES): COc1cc(O)c2c(c1)/C=C/C[C@H](O)[C@H](O)C(=O)/C=C\C[C@H](C)OC2=O
inhibition [1]: 8.3%
Activity [2]: 0.2%
Activity [3]: 76%

Activity [4]: Active
Activity [5]: Active
Activity [6]: Active
Activity [7]: Active
Activity [8]: Active
Activity [9]: Active
Activity [10]: Active
Activity [11]: Active
Activity [12]: Active
Activity [13]: Active
Activity [14]: Active
Activity [15]: Active
Activity [16]: Active
Activity [17]: Active
Activity (Beclin-1 (Homo sapiens)): Active
Activity [18]: Active
Activity [19]: Active
Activity [20]: Active
Structure (SMILES): C=CC(=O)Nc1ccccc1Nc1nc(Nc2ccc(N3CCN(CCOCCOCCOCCNC(=O)CCCC[C@@H]4SC[C@@H]5NC(=O)N[C@@H]54)CC3)cc2)ncc1Cl
